Converted amounts (≈) assume the structure as drawn.
Tests used:
Candida albicans [1] = test: Antimicrobial activity against Candida albicans Y0109 after 24 hrs by serial dilution method; type: functional; conditions: Y0109, 24 h
Outline: (§1)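 Broth serial dilution MIC in 96-well plates following NCCLS/CLSI methods. Compounds were dissolved in DMSO and serially diluted in growth medium, with incubation at 35 °C. […] C. parapsilosis 22019 served as the quality-control strain in each assay.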

Cryptococcus neoformans = test: Antimicrobial activity against Cryptococcus neoformans 32609 after 72 hrs by serial dilution method; type: functional; conditions: Cryptococcus neoformans, 32609, 72 h; outline: as §1
Candida parapsilosis = test: Antimicrobial activity against Candida parapsilosis 22019 after 24 hrs by serial dilution method; type: functional; conditions: Lodderomyces parapsilosis, 22019, 24 h; outline: as §1
Candida albicans [2] = test: Antimicrobial activity against fluconazole-resistant Candida albicans J38 after 24 hrs by serial dilution method; type: functional; conditions: J38, 24 h
Outline: (§2)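 Broth serial-dilution MIC in 96-well plates following NCCLS guidance. Compounds were dissolved in DMSO and serially diluted in growth medium. Clinical isolates came from a hospital collection. […] C. parapsilosis ATCC 22019 served as the quality-control strain in each assay.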

Candida albicans [3] = test: Ratio of fluconazole MIC to compound MIC for fluconazole-resistant Candida albicans J18 after 24 hrs by serial dilution method; type: functional
Candida albicans [4] = test: Antimicrobial activity against fluconazole-resistant Candida albicans 100 after 24 hrs by serial dilution method; type: functional; conditions: Candida albicans, 100, 24 h; outline: as §2
Candida albicans [5] = test: Antimicrobial activity against fluconazole-resistant Candida albicans J28 after 24 hrs by serial dilution method; type: functional; conditions: J28, 24 h; outline: as §2
Candida albicans [6] = test: Ratio of fluconazole MIC to compound MIC for fluconazole-resistant Candida albicans 100 after 24 hrs by serial dilution method; type: functional
Candida albicans [7] = test: Antimicrobial activity against Candida albicans SC5314 after 24 hrs by serial dilution method; type: functional; conditions: SC5314, 24 h; outline: as §1
Candida albicans [8] = test: Ratio of fluconazole MIC to compound MIC for fluconazole-resistant Candida albicans 103 after 24 hrs by serial dilution method; type: functional
Candida albicans [9] = test: Antimicrobial activity against fluconazole-resistant Candida albicans J18 after 24 hrs by serial dilution method; type: functional; conditions: J18, 24 h; outline: as §2
Aspergillus fumigatus = test: Antimicrobial activity against Aspergillus fumigatus 7544 after 48 hrs by serial dilution method; type: functional; conditions: Aspergillus fumigatus, 7544, 48 h; outline: as §1
Candida albicans [10] = test: Antimicrobial activity against fluconazole-resistant Candida albicans 103 after 24 hrs by serial dilution method; type: functional; conditions: Candida albicans, 103, 24 h; outline: as §2
Nakaseomyces glabratus = test: Antimicrobial activity against Candida glabrata 537 after 24 hrs by serial dilution method; type: functional; conditions: Nakaseomyces glabratus, 537, 24 h; outline: as §1
[11] = Aqueous solubility of the compound in hydrochloric acid solution at pH 1.2; type: physicochemical
Outline: (§3)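 Excess solid was stirred for 3 h in pH 1.2 hydrochloric acid or pH 7.4 phosphate buffer, then filtered through 0.45 μm. Absorbance at the UV maximum was compared with a methanol standard, C′ = A′C/A, with values reported in mg/mL. Determined at 30 °C; mean ± SD, n = 3.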

[12] = Aqueous solubility of the compound in phosphate buffer at pH 7.4; type: physicochemical; outline: as §3
[13] = target: Voltage-gated inwardly rectifying potassium channel KCNH2 (Homo sapiens, UniProt Q12809); test: Inhibition of human ERG expressed in CHO cells by whole-cell patch clamp assay; type: cell-based
Chain of Voltage-gated inwardly rectifying potassium channel KCNH2 (Q12809 whole entry): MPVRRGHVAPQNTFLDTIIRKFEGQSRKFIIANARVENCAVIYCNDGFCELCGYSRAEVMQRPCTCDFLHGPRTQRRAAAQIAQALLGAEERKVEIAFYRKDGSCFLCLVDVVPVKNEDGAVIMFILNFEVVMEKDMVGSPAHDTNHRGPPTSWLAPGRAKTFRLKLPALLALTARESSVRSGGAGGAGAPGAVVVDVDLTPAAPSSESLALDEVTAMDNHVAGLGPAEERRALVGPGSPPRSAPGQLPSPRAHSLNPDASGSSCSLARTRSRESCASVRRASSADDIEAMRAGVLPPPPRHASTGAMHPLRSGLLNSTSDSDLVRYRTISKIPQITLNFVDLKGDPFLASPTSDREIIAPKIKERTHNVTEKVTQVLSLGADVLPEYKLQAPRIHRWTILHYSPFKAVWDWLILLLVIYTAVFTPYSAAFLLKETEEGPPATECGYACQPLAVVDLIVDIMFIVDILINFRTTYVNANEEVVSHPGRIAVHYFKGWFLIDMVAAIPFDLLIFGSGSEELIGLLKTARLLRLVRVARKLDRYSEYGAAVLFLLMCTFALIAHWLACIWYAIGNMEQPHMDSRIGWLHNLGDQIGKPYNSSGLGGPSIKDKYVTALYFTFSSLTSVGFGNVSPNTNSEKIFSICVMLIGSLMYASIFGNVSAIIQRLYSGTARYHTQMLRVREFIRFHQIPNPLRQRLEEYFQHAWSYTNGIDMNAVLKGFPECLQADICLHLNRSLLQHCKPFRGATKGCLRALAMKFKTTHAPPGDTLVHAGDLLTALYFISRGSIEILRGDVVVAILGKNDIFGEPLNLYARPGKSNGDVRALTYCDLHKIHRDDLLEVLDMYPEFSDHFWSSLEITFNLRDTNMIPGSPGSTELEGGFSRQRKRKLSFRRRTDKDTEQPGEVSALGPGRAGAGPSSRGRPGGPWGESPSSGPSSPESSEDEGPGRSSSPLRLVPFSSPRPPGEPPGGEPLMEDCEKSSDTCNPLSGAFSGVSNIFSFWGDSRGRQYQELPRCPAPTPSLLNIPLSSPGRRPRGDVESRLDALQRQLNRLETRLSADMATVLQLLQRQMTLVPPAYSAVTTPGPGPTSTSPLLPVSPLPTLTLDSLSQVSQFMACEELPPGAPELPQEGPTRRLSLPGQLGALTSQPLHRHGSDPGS

Candida albicans [14] = test: Antimicrobial activity against fluconazole-resistant Candida albicans 103 infected in ICR mouse assessed as mean survival days at 0.5 mg/kg, po qd for 5 days starting 2 hrs post infection (reference value: 1.5 +/- 0.53 days); type: functional
Candida albicans [15] = test: Antimicrobial activity against Candida albicans SC5314 infected in ICR mouse assessed as mean survival days at 0.5 mg/kg, po qd for 5 days starting 2 hrs post infection (reference value: 5.2 +/- 2.35 days starting 2 hrs post infection); type: functional
Outline: (§4)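 Reference arm of the systemic C. albicans SC5314 model: female ICR mice (18−22 g, n = 10) were infected iv with 0.2 mL of 5 × 10⁶ CFU/mL. Fluconazole was given orally in distilled water, qd for 5 days from 2 h post-infection. Mean survival days were scored over 30 days.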

Candida albicans [16] = test: Antimicrobial activity against Candida albicans SC5314 infected in ICR mouse assessed as mean survival days at 0.5 mg/kg, po qd for 5 days starting 2 hrs post infection (reference value: 9.0 +/- 0.67 days); type: functional; outline: as §4

Row | SMILES | MIC (Candida albicans [1]) [µg/mL] | MIC (Cryptococcus neoformans) [µg/mL] | MIC (Candida parapsilosis) [µg/mL] | MIC (Candida albicans [2]) [µg/mL] | Ratio (Candida albicans [3]) | MIC (Candida albicans [4]) [µg/mL] | MIC (Candida albicans [5]) [µg/mL] | Ratio (Candida albicans [6]) | MIC (Candida albicans [7]) [µg/mL] | Ratio (Candida albicans [8]) | MIC (Candida albicans [9]) [µg/mL] | MIC (Aspergillus fumigatus) [µg/mL] | MIC (Candida albicans [10]) [µg/mL] | MIC (Nakaseomyces glabratus) [µg/mL] | solubility [11] [µg/mL] | solubility [12] [µg/mL] | IC50 [13] [µM] | Survival (Candida albicans [14]) [days] | Survival (Candida albicans [15]) [days] | Survival (Candida albicans [16]) [days]
1 | C[C@@H](N1CCn2nnc(Br)c2C1)[C@](O)(Cn1cncn1)c1ccc(F)cc1F | 0.0625 (≈ 0.138 µM) | ≤ 0.0625 | 0.125 (≈ 0.275 µM) | 0.25 (≈ 0.55 µM) | 16 | > 32 | 2 (≈ 4.4 µM) | 16 | ≤ 0.0312 | 16 | > 32 | 8 (≈ 17.6 µM) | > 32 | 0.25 (≈ 0.55 µM) | – | – | – | – | – | –
2 | C[C@@H](N1CCn2nc(-c3ccccc3)nc2C1)[C@](O)(Cn1cncn1)c1ccc(F)cc1F | 0.125 (≈ 0.277 µM) | 0.125 (≈ 0.277 µM) | 0.125 (≈ 0.277 µM) | 0.0625 (≈ 0.138 µM) | 16 | > 32 | 0.5 (≈ 1.11 µM) | 16 | 0.0625 (≈ 0.138 µM) | 16 | > 32 | 32 (≈ 70.9 µM) | > 32 | 0.125 (≈ 0.277 µM) | 316 (≈ 700 µM) | 97 (≈ 215 µM) | – | – | – | –
3 | C[C@@H](N1CCn2nc(-c3cccnc3)nc2C1)[C@](O)(Cn1cncn1)c1ccc(F)cc1F | 0.0312 (≈ 0.0691 µM) | 0.0312 (≈ 0.0691 µM) | 0.0312 (≈ 0.0691 µM) | – | – | – | – | – | 0.0312 (≈ 0.0691 µM) | – | – | 32 (≈ 70.7 µM) | – | 0.0312 (≈ 0.0691 µM) | 5900 (≈ 13000 µM) | 1820 (≈ 4010 µM) | – | – | – | –
4 | C[C@@H](N1CCc2nc(-c3ccccc3)sc2C1)[C@](O)(Cn1cncn1)c1ccc(F)cc1F | 0.5 (≈ 1.07 µM) | 0.125 (≈ 0.267 µM) | 0.5 (≈ 1.07 µM) | – | – | – | – | – | 0.5 (≈ 1.07 µM) | – | – | 16 (≈ 34.2 µM) | – | 0.5 (≈ 1.07 µM) | 1250 (≈ 2670 µM) | 130 (≈ 278 µM) | – | – | – | –
5 | C[C@@H](N1CCc2nc(-c3cccnc3)sc2C1)[C@](O)(Cn1cncn1)c1ccc(F)cc1F | 0.0312 (≈ 0.0667 µM) | 0.0625 (≈ 0.133 µM) | 0.125 (≈ 0.267 µM) | – | – | – | – | – | 0.0312 (≈ 0.0667 µM) | – | – | 2 (≈ 4.27 µM) | – | 0.125 (≈ 0.267 µM) | 10100 (≈ 21500 µM) | 2360 (≈ 5040 µM) | – | – | – | –
6 | C[C@@H](N1CCc2nc(-c3cncnc3)sc2C1)[C@](O)(Cn1cncn1)c1ccc(F)cc1F | 0.0156 (≈ 0.0332 µM) | 0.0625 (≈ 0.133 µM) | 0.0625 (≈ 0.133 µM) | ≤ 0.0312 | – | > 16 | 0.0625 (≈ 0.133 µM) | – | 0.0156 (≈ 0.0332 µM) | – | > 16 | 1 (≈ 2.13 µM) | 8 (≈ 17 µM) | 0.0625 (≈ 0.133 µM) | 14700 (≈ 31300 µM) | 3090 (≈ 6590 µM) | – | – | – | –
7 | C[C@@H](N1CCc2nc(-c3cncnc3)sc2C1)[C@](O)(Cn1cncn1)c1ccc(F)cc1F.Cl | – | – | – | – | – | – | – | – | – | – | – | – | – | – | – | 14800 | – | – | – | –
8 | CS(=O)(=O)O.C[C@@H](N1CCc2nc(-c3cncnc3)sc2C1)[C@](O)(Cn1cncn1)c1ccc(F)cc1F | – | – | – | – | – | – | – | – | – | – | – | – | – | – | – | 12000 | – | – | – | –
9 | C[C@@H](N1CCc2nc(-c3cncnc3)sc2C1)[C@](O)(Cn1cncn1)c1ccc(F)cc1F.Cc1ccc(S(=O)(=O)O)cc1 | – | – | – | – | – | – | – | – | – | – | – | – | – | – | – | 5800 | – | – | – | –
10 | C[C@@H](N1CCc2nc(-c3cncnc3)sc2C1)[C@](O)(Cn1cncn1)c1ccc(F)cc1F.O=S(=O)(O)O | – | – | – | – | – | – | – | – | – | – | – | – | – | – | – | 108000 | – | – | – | –
11 | Br.C[C@@H](N1CCc2nc(-c3cncnc3)sc2C1)[C@](O)(Cn1cncn1)c1ccc(F)cc1F | – | – | – | – | – | – | – | – | – | – | – | – | – | – | – | 12100 | – | – | – | –
12 | C[C@@H](N1CCc2nc(-c3cncnc3)sc2C1)[C@](O)(Cn1cncn1)c1ccc(F)cc1F.O=P(O)(O)O | – | – | – | – | – | – | – | – | – | – | – | – | – | – | – | 8330 | – | – | – | –
13 | CCC(C)n1ncn(-c2ccc(N3CCN(c4ccc(OCC5COC(Cn6cncn6)(c6ccc(Cl)cc6Cl)O5)cc4)CC3)cc2)c1=O (racemic) [ITRACONAZOLE] | – | – | – | – | – | – | – | – | – | – | – | – | – | – | – | – | > 40 | – | – | –
14 | C[C@@H](n1cnc2cc(Cl)ccc2c1=O)[C@](O)(Cn1cncn1)c1ccc(F)cc1F [ALBACONAZOLE] | ≤ 0.0312 | ≤ 0.0312 | 0.0156 (≈ 0.0361 µM) | ≤ 0.0312 | – | 8 (≈ 18.5 µM) | ≤ 0.0312 | – | 0.0078 (≈ 0.0181 µM) | – | > 16 | 0.5 (≈ 1.16 µM) | 4 (≈ 9.26 µM) | ≤ 0.0312 | 1 (≈ 2.32 µM) | – | – | – | – | –
15 | C[C@@H]1[C@H](O)[C@@H](C)/C=C/C=C/C=C/C=C/C=C/C=C/C=C/[C@H](O[C@@H]2O[C@H](C)[C@@H](O)[C@H](N)[C@@H]2O)C[C@@H]2O[C@](O)(C[C@@H](O)C[C@@H](O)[C@H](O)CC[C@@H](O)C[C@@H](O)CC(=O)O[C@H]1C)C[C@H](O)[C@H]2C(=O)O [AMPHOTERICIN B] | 1 (≈ 1.08 µM) | 1 (≈ 1.08 µM) | 0.5 (≈ 0.541 µM) | – | – | – | – | – | 1 (≈ 1.08 µM) | – | – | 4 (≈ 4.33 µM) | – | 0.5 (≈ 0.541 µM) | – | – | – | – | – | –
16 | OC(Cn1cncn1)(Cn1cncn1)c1ccc(F)cc1F [FLUCONAZOLE] | 0.5 (≈ 1.63 µM) | 0.5 (≈ 1.63 µM) | 1 (≈ 3.27 µM) | > 4 | – | 512 (≈ 1670 µM) | > 4 | – | 0.5 (≈ 1.63 µM) | – | > 1020 | > 64 | > 1020 | 0.25 (≈ 0.816 µM) | – | – | – | 2.3 | 11.7 | 13.1
17 | C[C@@H](c1nc(-c2ccc(C#N)cc2)cs1)[C@](O)(Cn1cncn1)c1ccc(F)cc1F [RAVUCONAZOLE] | 0.0625 (≈ 0.143 µM) | ≤ 0.0625 | 0.125 (≈ 0.286 µM) | – | – | – | – | – | 0.0625 (≈ 0.143 µM) | – | – | 1 (≈ 2.29 µM) | – | ≤ 0.125 | 3 (≈ 6.86 µM) | – | – | – | – | –
18 | C[C@@H](c1ncncc1F)[C@](O)(Cn1cncn1)c1ccc(F)cc1F [VORICONAZOLE] | 0.0625 (≈ 0.179 µM) | 0.0625 (≈ 0.179 µM) | 0.125 (≈ 0.358 µM) | 0.0625 (≈ 0.179 µM) | – | > 16 | 0.0625 (≈ 0.179 µM) | – | ≤ 0.0625 | – | > 16 | 2 (≈ 5.73 µM) | > 16 | ≤ 0.125 | 1260 (≈ 3620 µM) | 682 (≈ 1950 µM) | – | – | – | –

From ChEMBL document CHEMBL3259614, “Design, synthesis, and structure-activity relationship studies of novel fused heterocycles-linked triazoles with good activity and water solubility” (J Med Chem, 2014)
